According to ChEMBL document CHEMBL3352024, “A new series of HAPs as anti-HBV agents targeting at capsid assembly” (Bioorg Med Chem Lett, 2014):
Activity calls are given as the source filed them. No cut-off for these calls is given here.

Experiments:
Hepatitis B virus [1] = test: Antiviral activity against hepatitis B virus infected in human HepG2.2.15 cells assessed as inhibition of viral replication; assay type: functional, organism-based; conditions: hepg2 2.2.15
[2] = Cytotoxicity against human HepG2.2.15 cells after 48 hrs; assay type: cell-based; conditions: hepg2 2.2.15, 48 h
Method in brief: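 HepG2.2.15 cells exposed to compounds for 48 h; cell viability then determined as the cytotoxicity read-out.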

hepatitis B virus [3] = test: (§1) Selectivity index, ratio of TC50 for human HepG2.2.15 cells to IC50 for hepatitis B virus infected in human HepG2.2.15 cells; assay type: toxicity, cell-based; conditions: HepG2.2.15 cells, read-out: Selectivity Index
[4] = molecular target: Core antigen (Hepatitis B virus) (UniProt Q03732); test: Inhibition of hepatitis B virus capsid assembly after 24 hrs by HPLC analysis
Method in brief: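 Cp149 capsid protein is mixed with compound in 2× assembly buffer and incubated 24 h. Reactions are analysed by size-exclusion chromatography on an HPLC with autoinjection, on a column equilibrated in 100 mM HEPES pH 7.5, 300 mM NaCl at 0.6 ml/min. Recovered protein is assigned to void (8.5 min), capsid (9.5 min) and dimer (12.5 min) peaks.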

Hepatitis B virus [5] = test: Inhibition of hepatitis B virus capsid cp149 assembly assessed as reduction in dimer formation at capsid-compound ratio of 1:2 to 1:4 after 24 hrs by HPLC analysis
[6] = as §1; assay type: toxicity, cell-based

Chain of Core antigen (Hepatitis B virus) (Q03732 as listed by the source): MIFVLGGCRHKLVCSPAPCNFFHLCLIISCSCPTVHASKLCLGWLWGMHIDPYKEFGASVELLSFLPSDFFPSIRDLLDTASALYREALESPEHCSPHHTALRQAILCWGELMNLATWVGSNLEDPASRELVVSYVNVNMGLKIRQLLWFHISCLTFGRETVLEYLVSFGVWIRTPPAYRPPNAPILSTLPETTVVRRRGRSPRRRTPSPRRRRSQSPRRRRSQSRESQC

| IC50 (Hepatitis B virus [1]) [µmol] | SMILES | TC0 [2] [µmol] | TC50 [2] [µmol] | selectivity ratio (hepatitis B virus [3]) | inhibition [4] | inhibition (Hepatitis B virus [5]) | Selectivity Index [6] |
| --- | --- | --- | --- | --- | --- | --- | --- |
| 7.55 | CCOC(=O)C1=C(CN2CCN(C)CC2)NC(c2c(F)cc(F)cc2F)=NC1c1ccc(F)cc1Cl (stereo not drawn) | 14.1 | 98.74 | 13.1 | – | – | – |
| 14.17 | Nc1ccn([C@@H]2CS[C@H](CO)O2)c(=O)n1 [LAMIVUDINE] | 0.82 | 5.75 | – | – | – | – |
| 6.71 | CCOC(=O)C1=C(CN2CCN(CC)CC2)NC(c2c(F)cc(F)cc2F)=NC1c1ccc(F)cc1Cl (stereo not drawn) | 13.78 | 41.3 | 6.16 | – | – | – |
| 6.66 | CCOC(=O)C1=C(CN(CCO)CCO)NC(c2c(F)cc(F)cc2F)=NC1c1ccc(F)cc1Cl (stereo not drawn) | 13.98 | 54.02 | 8.11 | – | – | – |
| 4.35 | CCOC(=O)C1=C(CN2CCOCC2)NC(c2c(F)cc(F)cc2N2CCOCC2)=NC1c1ccc(F)cc1Cl (stereo not drawn) | 12.81 | 55.25 | 12.7 | – | – | – |
| – | CCOC(=O)C1=C(CN2CCOCC2)NC(c2c(F)cc(F)cc2F)=NC1c1ccc(F)cc1Cl (stereo not drawn) [listing 1 of 2 here] | – | – | – | Active | Active | – |
| – | CCOC(=O)C1=C(CN2CCSCC2)NC(c2c(F)cc(F)cc2F)=NC1c1ccc(F)cc1Cl (stereo not drawn) | 4.68 | 32.73 | – | – | – | – |
| – | CCOC(=O)C1=C(CN2CCCC2)NC(c2c(F)cc(F)cc2F)=NC1c1ccc(F)cc1Cl (stereo not drawn) | 14.96 | 77.29 | – | – | – | – |
| 10.24 | CCOC(=O)C1=C(CN2CCCCC2)NC(c2c(F)cc(F)cc2F)=NC1c1ccc(F)cc1Cl (stereo not drawn) | 14.56 | 25.21 | 2.46 | – | – | – |
| – | CCOC(=O)C1=C(CN2CCN(C(=O)OCC)CC2)NC(c2c(F)cc(F)cc2F)=NC1c1ccc(F)cc1Cl (stereo not drawn) | 4.22 | 29.6 | – | – | – | – |
| – | CCCN1CCN(CC2=C(C(=O)OCC)C(c3ccc(F)cc3Cl)N=C(c3c(F)cc(F)cc3F)N2)CC1 (stereo not drawn) | 4.45 | 31.25 | – | – | – | – |
| 9.56 | CCOC(=O)C1=C(CN2CCC(C)CC2)NC(c2c(F)cc(F)cc2F)=NC1c1ccc(F)cc1Cl (stereo not drawn) | 4.65 | 32.98 | – | – | – | – |
| 5.74 | CCOC(=O)C1=C(CN2CCNC(=O)C2)NC(c2c(F)cc(F)cc2F)=NC1c1ccc(F)cc1Cl (stereo not drawn) | 4.7 | 32.85 | 5.72 | – | – | – |

| SMILES | IC50 (Hepatitis B virus [1]) [µmol] | TC0 [2] [µmol] | TC50 [2] [µmol] | selectivity ratio (hepatitis B virus [3]) | inhibition [4] | inhibition (Hepatitis B virus [5]) | Selectivity Index [6] |
| --- | --- | --- | --- | --- | --- | --- | --- |
| CCOC(=O)C1=C(CN2CCOCC2)NC(c2c(F)cc(F)cc2F)=NC1c1ccc(F)cc1Cl.Cl (stereo not drawn) | 2.35 | 4.51 | 31.48 | – | – | – | 13.37 |
| CCOC(=O)C1=C(CN2CCOCC2)NC(c2c(F)cc(F)cc2F)=NC1c1ccc(F)cc1Cl (stereo not drawn) [listing 2 of 2 here] | 10.57 | 4.83 | 33.75 | – | – | – | 3.19 |
